# Data: ChEMBL document CHEMBL3596093, “Synthesis and antimicrobial evaluation of 5-aryl-1,2,4-triazole-3-thione derivatives containing a rhodanine moiety” (2015)
# Columns and labels:
# [1] = test system: Escherichia coli; assay: Antibacterial activity against Escherichia coli KCTC 1924 after 24 hrs by two-fold serial dilution method; type: functional; details: KCTC 1924, 24 h
# Outline: (§1)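 Strains grown to mid-log phase in Mueller-Hinton broth, then diluted 1000-fold in the same broth to about 10^5 CFU/mL. Compounds were made up as DMSO stocks and two-fold serially diluted from a final top concentration of 64 µg/mL. Incubation was 37 °C for 24 h. Growth was read as absorbance at 630 nm on a microplate reader. MIC assays were run in triplicate.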
# [2] = test system: Staphylococcus aureus; assay: Antibacterial activity against Staphylococcus aureus KCTC 209 after 24 hrs by two-fold serial dilution method; type: functional; details: KCTC 209, 24 h; outline: as §1
# [3] = test system: Streptococcus mutans; assay: Antibacterial activity against Streptococcus mutans 3065 after 24 hrs by two-fold serial dilution method; type: functional; details: Streptococcus mutans, 3065, 24 h; outline: as §1
# [4] = test system: Salmonella typhimurium; assay: Antibacterial activity against Salmonella typhimurium 2421 after 24 hrs by two-fold serial dilution method; type: functional, Salmonella enterica subsp. enterica serovar Typhimurium; details: Salmonella enterica, 2421, 24 h; outline: as §1
# [5] = test system: Staphylococcus aureus; assay: Antibacterial activity against methicillin-resistant Staphylococcus aureus CCARM 3506 after 24 hrs by two-fold serial dilution method; type: functional; details: CCARM 3506, 24 h
# Outline: (§2)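 Broth microdilution MIC. Bacteria grown to mid-log phase in Mueller-Hinton broth, diluted 1000-fold, about 10^5 CFU/mL. Compounds from DMSO stocks, two-fold serial dilution from a final 64 µg/mL. Incubation at 37 °C for 24 h. Growth read as absorbance at 630 nm on a microplate reader. Run in triplicate.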
# [6] = test system: Escherichia coli; assay: Antibacterial activity against Escherichia coli CCARM 1356 after 24 hrs by two-fold serial dilution method; type: functional; details: CCARM 1356, 24 h; outline: as §1
# [7] = test system: Staphylococcus aureus; assay: Antibacterial activity against methicillin-resistant Staphylococcus aureus CCARM 3167 after 24 hrs by two-fold serial dilution method; type: functional; details: CCARM 3167, 24 h; outline: as §2
# [8] = test system: Staphylococcus aureus; assay: Antibacterial activity against Staphylococcus aureus KCTC 503 after 24 hrs by two-fold serial dilution method; type: functional; details: KCTC 503, 24 h; outline: as §1
# [9] = test system: Candida albicans; assay: Antifungal activity against Candida albicans 7535 after 24 hrs by two-fold serial dilution method; type: functional; details: Candida albicans, 7535, 24 h
# [10] = test system: Staphylococcus aureus; assay: Antibacterial activity against quinolone-resistant Staphylococcus aureus CCARM 3519 after 24 hrs by two-fold serial dilution method; type: functional; details: CCARM 3519, 24 h; outline: as §2
# [11] = test system: Pseudomonas aeruginosa; assay: Antibacterial activity against Pseudomonas aeruginosa 2742 after 24 hrs by two-fold serial dilution method; type: functional; details: Pseudomonas aeruginosa, 2742, 24 h; outline: as §1
# [12] = test system: Staphylococcus aureus; assay: Antibacterial activity against quinolone-resistant Staphylococcus aureus CCARM 3505 after 24 hrs by two-fold serial dilution method; type: functional; details: CCARM 3505, 24 h; outline: as §2
# [13] = test system: Pseudomonas aeruginosa; assay: Antibacterial activity against Pseudomonas aeruginosa 2004 after 24 hrs by two-fold serial dilution method; type: functional; details: Pseudomonas aeruginosa, 2004, 24 h; outline: as §1
# [14] = test system: Staphylococcus aureus; assay: Antibacterial activity against Staphylococcus aureus RN4220 after 24 hrs by two-fold serial dilution method; type: functional; details: RN4220, 24 h; outline: as §2
# [15] = test system: Staphylococcus aureus; assay: Bactericidal activity against quinolone-resistant Staphylococcus aureus CCARM 3519 after 24 hrs by agar plate method; type: functional; details: CCARM 3519, 24 h
# Outline: (§3)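 5 µL from each well without visible growth plated on fresh Mueller-Hinton agar, then 37 °C for a further 24 h. MBC is the lowest concentration giving no visible colonies. Run in triplicate.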
# [16] = test system: Staphylococcus aureus; assay: Bactericidal activity against methicillin-resistant Staphylococcus aureus CCARM 3167 after 24 hrs by agar plate method; type: functional; details: CCARM 3167, 24 h; outline: as §3
# [17] = test system: Staphylococcus aureus; assay: Bactericidal activity against quinolone-resistant Staphylococcus aureus CCARM 3505 after 24 hrs by agar plate method; type: functional; details: CCARM 3505, 24 h; outline: as §3
# [18] = test system: Staphylococcus aureus; assay: Bactericidal activity against Staphylococcus aureus KCTC 503 after 24 hrs by agar plate method; type: functional; details: KCTC 503, 24 h; outline: as §3
# [19] = test system: Escherichia coli; assay: Bactericidal activity against Escherichia coli KCTC 1924 after 24 hrs by agar plate method; type: functional; details: KCTC 1924, 24 h
# Outline: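 Samples of 5 µL from MIC wells with no visible growth were plated onto fresh Mueller-Hinton agar and incubated a further 24 h at 37 °C. MBC is the lowest concentration giving no visible colony growth on the agar. Assays were run in triplicate.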
Structure (SMILES),MIC [1] [µg/mL],MIC [2] [µg/mL],MIC [3] [µg/mL],MIC [4] [µg/mL],MIC [5] [µg/mL],MIC [6] [µg/mL],MIC [7] [µg/mL],MIC [8] [µg/mL],MIC [9] [µg/mL],MIC [10] [µg/mL],MIC [11] [µg/mL],MIC [12] [µg/mL],MIC [13] [µg/mL],MIC [14] [µg/mL],MBC [15] [µg/mL],MBC [16] [µg/mL],MBC [17] [µg/mL],MBC [18] [µg/mL],MBC [19] [µg/mL]
O=C(O)CN1C(=O)/C(=C/c2ccc(/C=N/n3c(-c4ccccc4)n[nH]c3=S)cc2)SC1=S,> 128,> 64,> 64,> 128,> 64,> 128,> 64,> 64,> 64,> 64,> 128,> 64,> 128,> 64,–,–,–,–,–
O=C(O)CN1C(=O)/C(=C/c2ccc(/C=N/n3c(-c4ccc(Br)cc4)n[nH]c3=S)cc2)SC1=S,> 128,> 64,> 64,> 128,> 64,> 128,> 64,> 64,> 64,> 64,> 128,> 64,> 128,> 64,–,–,–,–,–
Cc1ccc(-c2n[nH]c(=S)n2/N=C/c2ccc(/C=C3\SC(=S)N(CC(=O)O)C3=O)cc2)cc1,> 128,> 64,> 64,> 128,> 64,> 128,> 64,> 64,> 64,16,> 128,> 64,> 128,> 64,> 128,–,–,–,–
Cc1ccc(-c2n[nH]c(=S)n2/N=C/c2ccc(/C=C3\SC(=S)NC3=O)cc2)cc1,> 128,> 64,> 64,> 128,> 64,> 128,> 64,> 64,> 64,> 64,> 128,> 64,> 128,> 64,–,–,–,–,–
O=C1NC(=S)S/C1=C\c1ccc(/C=N/n2c(-c3ccc(F)cc3)n[nH]c2=S)cc1,> 128,> 64,> 64,> 128,> 64,> 128,> 64,> 64,> 64,> 64,> 128,> 64,> 128,> 64,–,–,–,–,–
O=C(O)CN1C(=O)/C(=C/c2ccc(/C=N/n3c(-c4cccc(Cl)c4)n[nH]c3=S)cc2)SC1=S,> 128,> 64,> 64,> 128,> 64,> 128,> 64,> 64,> 64,> 64,> 128,> 64,> 128,> 64,–,–,–,–,–
O=C(O)CN1C(=O)/C(=C/c2ccc(/C=N/n3c(-c4ccc(Cl)cc4)n[nH]c3=S)cc2)SC1=S,> 128,> 64,> 64,> 128,> 64,> 128,> 64,> 64,> 64,> 64,> 128,> 64,> 128,> 64,–,–,–,–,–
Cc1cccc(-c2n[nH]c(=S)n2/N=C/c2ccc(/C=C3\SC(=S)N(CC(=O)O)C3=O)cc2)c1,32,> 64,> 64,> 128,> 64,> 128,64,64,> 64,64,> 128,64,> 128,> 64,> 256,> 256,> 256,> 256,> 256
O=C1NC(=S)S/C1=C\c1ccc(/C=N/n2c(-c3ccc(Br)cc3)n[nH]c2=S)cc1,64,> 64,> 64,> 128,> 64,> 128,> 64,> 64,> 64,> 64,> 128,> 64,> 128,> 64,–,–,–,–,> 256
O=C1NC(=S)S/C1=C\c1ccc(/C=N/n2c(-c3cccc(Cl)c3)n[nH]c2=S)cc1,> 128,> 64,> 64,> 128,> 64,> 128,> 64,> 64,> 64,> 64,> 128,> 64,> 128,> 64,–,–,–,–,–
O=C1NC(=S)S/C1=C\c1ccc(/C=N/n2c(-c3ccc(Cl)cc3)n[nH]c2=S)cc1,> 128,> 64,> 64,> 128,> 64,> 128,> 64,> 64,> 64,> 64,> 128,> 64,> 128,> 64,–,–,–,–,–
